Assay results taken from ChEMBL document CHEMBL1124938, “Antihypertensive dihydropyridines with 1,4,4-trisubstitution” (1990).

How the values were obtained:
Rattus norvegicus [1] = test: Total antihypertensive activity was obtained from the area between compound and control MAP (mean arterial pressure) curves, after (ip) 30 mg/kg administration in spontaneously hypertensive rats (SHR).; type: functional, Artery
Procedure, shortened: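 SHR dosed once ip at 30 mg/kg in 1% methylcellulose suspension (n = 3), with vehicle-dosed concurrent controls (n = 3). MAP recorded continuously over 24 h; time points 0, 0.25, 0.5, 1, 2, 4, 6, 12, 18 and 24 h used. Value is area between drug and control MAP curves, in mmHg × h.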

Rattus norvegicus [2] = test: Antihypertensive effects in conscious, unrestrained, spontaneously hypertensive rats after 30 mg/kg i.p. administration.; type: functional; conditions: route intraperitoneal
Procedure, shortened: (§1)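 SHR housed singly with free access to tap water, overnight recovery before testing. Compound suspended in 1% methylcellulose, given once ip at 30 mg/kg or by oral gavage at 100 mg/kg (n = 3); concurrent controls (n = 3) got 1 mL vehicle by same route. MAP recorded continuously 24 h; value is maximum change from concurrent control, mean ± SEM.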

Rattus norvegicus [3] = test: Antihypertensive effects in conscious, unrestrained, spontaneously hypertensive rats after 100 mg/kg p.o. administration.; type: functional; conditions: route oral; procedure, shortened: as §1

Row | Compound | Antihypertensive activity (Rattus norvegicus [1]) | Max change in blood pressure (Rattus norvegicus [2]) | Max change in blood pressure (Rattus norvegicus [3]) | Activity (Rattus norvegicus [1])
1 | CN(C)CC(=O)N1C=CC(c2ccccc2)(c2ccccc2)C=C1.Cl | 362 mmHg·h | -29 mmHg | -12 mmHg | 
2 | CC1(C)C=CN(/C(=N/c2ccccc2)N2CCCC2)C=C1.O=C(O)/C=C\C(=O)O |  | 27 mmHg | 19 mmHg | 
3 | CN(C)CC(=O)N1C=CC(C)(C)C=C1.O=C(O)/C=C\C(=O)O |  | -52 mmHg | -39 mmHg | 132 mmHg·h
4 | CC1(C)C=CN(C(=O)Nc2ccccc2)C=C1 |  | -24 mmHg | -15 mmHg | 
5 | CN(C)CCN1C=CC(c2ccccc2)(c2ccccc2)C=C1 |  | -30 mmHg | -14 mmHg | 
6 | COc1ccc(CC(=O)N2C=CC(C)(C)C=C2)cc1OC |  | -21 mmHg | 23 mmHg | 
7 | COC(=O)CCCN1C=CC(c2ccc(OC)cc2)(c2ccc(OC)cc2)C=C1 |  | 11 mmHg | -21 mmHg | 
8 | COC(=O)CCN1C=CC(C)(C)C=C1 |  | -71 mmHg | -19 mmHg | 1360 mmHg·h
9 | COC(=O)CCCN1C=CC(C)(C)C=C1 |  | -42 mmHg | -45 mmHg | 696 mmHg·h
10 | CN(C)CCN1C=CC(C)(C)C=C1 | 281 mmHg·h | -32 mmHg | -10 mmHg | 
11 | COc1ccc(CCN2C=CC(c3ccccc3)(c3ccccc3)C=C2)cc1OC |  | -7 mmHg | -7 mmHg | 
12 | CNC(=O)N1C=CC(C)(C)C=C1 |  | -34 mmHg | -41 mmHg | 
13 | COC(=O)CCCCN1C=CC(C)(C)C=C1 |  | -58 mmHg | -11 mmHg | 943 mmHg·h
14 | CNC(=O)N1C=CC(c2ccccc2)(c2ccccc2)C=C1 |  | 17 mmHg | -11 mmHg | 
15 | CC1(C)C=CN(C(=O)c2ccccc2)C=C1 | 210 mmHg·h | -21 mmHg | -27 mmHg | 
16 | CC1(C)C=CN(C(=O)c2ccc[nH]2)C=C1 |  | 6 mmHg | -7 mmHg | 
17 | O=C(c1ccccc1)N1C=CC(c2ccccc2)(c2ccccc2)C=C1 |  | 11 mmHg | 12 mmHg | 
18 | Cc1csc(N2C=CC(C)(C)C=C2)n1 |  | 14 mmHg | -21 mmHg | 
19 | CC1(C)C=CN(C(=O)c2cccnc2)C=C1 | 291 mmHg·h | -19 mmHg | -26 mmHg | 
20 | CC1(C)C=CN(C(=O)C(c2ccccc2)c2ccccc2)C=C1 |  | -9 mmHg | -6 mmHg | 
21 | COC(=O)C1=C(C)NC(C)=C(C(=O)OC)C1c1ccccc1[N+](=O)[O-] [NIFEDIPINE] |  | -71 mmHg | -68 mmHg | 
